Structures are written as SMILES. Active and inactive are the calls of the source.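 Rule for the calls, unless noted: active = potentiation averaged over duplicate wells exceeding buffer-only control mean by more than 3 SD; inactive = the rest.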

Here are results for 40 compounds from PubChem BioAssay.

Sequence of Potassium voltage-gated channel subfamily KQT member 1 (Homo sapiens) (P51787 whole entry, looked up): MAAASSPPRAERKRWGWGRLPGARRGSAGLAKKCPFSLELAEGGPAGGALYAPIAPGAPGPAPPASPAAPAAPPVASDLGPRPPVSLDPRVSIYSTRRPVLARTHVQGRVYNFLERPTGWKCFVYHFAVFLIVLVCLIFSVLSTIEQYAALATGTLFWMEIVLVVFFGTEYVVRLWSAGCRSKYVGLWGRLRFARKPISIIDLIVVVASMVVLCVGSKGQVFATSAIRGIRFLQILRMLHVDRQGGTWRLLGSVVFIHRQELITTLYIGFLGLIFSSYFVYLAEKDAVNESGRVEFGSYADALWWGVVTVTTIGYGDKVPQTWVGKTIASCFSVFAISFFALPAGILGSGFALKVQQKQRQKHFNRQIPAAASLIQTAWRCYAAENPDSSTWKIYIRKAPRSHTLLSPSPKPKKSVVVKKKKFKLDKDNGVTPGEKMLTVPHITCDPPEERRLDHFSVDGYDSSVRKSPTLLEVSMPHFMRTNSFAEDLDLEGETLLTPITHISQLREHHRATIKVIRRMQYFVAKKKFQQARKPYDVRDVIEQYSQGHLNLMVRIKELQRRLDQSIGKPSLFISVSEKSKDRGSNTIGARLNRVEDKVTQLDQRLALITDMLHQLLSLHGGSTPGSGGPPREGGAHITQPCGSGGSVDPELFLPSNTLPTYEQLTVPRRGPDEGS

System in one experiment: not listed separately
Kind of experiment: nonspecific flux increase, KCNQ1-free cells – parental CHO cells, counter-screen for KCNQ1 potentiator project (AID 493006;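 active = duplicate-averaged activation above buffer control mean plus 5 SD of those controls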;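 for activation: fluorescence ratio of max minus min over baseline after K+ and Tl+ depolarization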). The conditions noted are these: parental CHO-K1 cells, FluxOR thallium flux, at 10 µM; hits give high values. In a few lines: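 Material: untransfected host CHO-K1 cells with FluxOR thallium dye. Timing: overnight 37 °C plating, 90 min RT dye, 20 min compound. Detection: kinetic FluxOR fluorescence, 10 s baseline, 110 s after stimulus. Read-out basis: max-minus-min fluorescence over baseline, percent of buffer-to-R-L3 span. Replicates: duplicate wells per compound, percent values averaged.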
Turning to `COc1ccc(-c2cc(C(=O)Nc3c(Cl)cc(Cl)cc3Cl)c3ccccc3n2)cc1OC`, the outcome was inactive.

As for `CCOC(=O)c1c(C)[nH]c(C(=O)Cn2nnc(-c3ccccc3Cl)n2)c1C`, the result was inactive.

Take `COC(=O)C1CCCN1C(=O)COc1ccc(Cl)cc1Br` (stereo not given): the activation was 152% (active).

Turning to `O=C1Nc2cc(C(=O)NCCCN3CCOCC3)ccc2S/C1=C/c1cccc(Cl)c1`, the outcome was inactive.

With `COC(=O)c1cn(NC(=O)Cc2ccc(Cl)c(Cl)c2)c(=O)c2ccccc12`, the result was inactive.

For the compound `CCN(CC)c1ccc(/C=N/Nc2nc3ccccc3[nH]2)c(O)c1`, the result was inactive.

Consider `O=C(NC(=S)Nc1nc2ccccc2s1)c1cccs1`, for which the activation was 400% (active).

Turning to `CCOc1ccc(S(=O)(=O)N2CCCC(C(=O)NCCN3CCOCC3)C2)cc1Cl` (stereo not given), the activation was 260% (active).

Consider `Nc1c(C(=O)Nc2ccc(F)cc2)nnn1-c1cccc(C(F)(F)F)c1`, for which the outcome was inactive.

Take `O=C(NC(=S)Nc1ccc(N2CCCCC2)cc1)c1ccco1`: the activation is 214% (active).

For `CSC(=S)N/N=C(\C)c1ccccc1`, the activation was 246% (active).

With `CC(=O)/C=C1/C(=O)Nc2ccccc21`, the activation is 167% (active).

Consider `Cc1nnc(SCC(=O)N(Cc2ccccc2)C(C)C)n1-c1ccccc1`, for which the outcome was inactive.

With `COc1ccc(/C=N\NC(=S)SCN2C(=O)C3CCC(C)(C2=O)C3(C)C)cc1` (stereo not given), the result was inactive.

Take `CCCc1cc2c(-c3ccccc3)cc(=O)oc2cc1OCc1ccc(C(=O)O)o1`: the activation was 193% (active).

Regarding `Cc1cc2ccccn2c1C(=S)NC(=O)c1ccccc1`, the activation was 290% (active).

As for `Cc1ccccc1-n1c(C)cc(/C=N/NC(=O)c2ccncc2)c1C`, the outcome was inactive.

Regarding `C/C(Cl)=C\Cn1c(O)c(N=NC(N)=S)c2cc(Br)ccc21`, the result was inactive.

Consider `COC(=O)c1c(NC(=O)c2ccccc2)sc(C(=O)c2ccccc2)c1C`, for which the outcome was inactive.

In the case of `CCOC(=O)/C(=C\c1cccnc1)C(=O)c1cc(C(C)=O)c(Nc2ccccc2)s1`, the outcome was inactive.

For the compound `CCCCc1nc2sc3c(SCCN(C)C)ncnc3c2c2c1CCC2`, the activation was 207% (active).

For the compound `O=C(NC(=S)Nc1ccccc1N1CCCCC1)c1ccc(F)cc1Cl`, the outcome was inactive.

As to `Cn1ncc2c(O/N=C(\N)c3ccc(C(C)(C)C)cc3)ncnc21`, the result was inactive.

With `Cc1nc(SC(C)C(=O)c2c(N)n(C)c(=O)n(C)c2=O)c2c(C)c(C)sc2n1` (stereo not given), the activation was 199% (active).

With `CCc1ccc(S(=O)(=O)Nc2cc3c(cc2N2CCCCC2)n(C)c(=O)c(=O)n3C)cc1`, the result was inactive.

As for `COc1cccc(C(=O)NNC(=O)C(=O)Nc2ccc(C)cc2)c1`, the activation was 206% (active).

As for `Cc1cc(/C=N/NC(=O)c2cccs2)c(C)n1-c1ccccc1`, the result was inactive.

Consider `C[C@@H](NC(=O)[C@@H]1Cc2ccccc2CN1)C(=O)NC1CCCC1`, for which the result was inactive.

As for `Cc1ccc(NC(=S)N2CCC(N(C)CC3CCCO3)CC2)cc1` (stereo not given), the outcome was inactive.

Take `CCc1cc2c(=O)[nH]c(-c3ccccn3)nc2s1`: the result was inactive.

For `COc1ccc(NS(=O)(=O)c2ccc(N/N=C(\C)c3ccncc3)c([N+](=O)[O-])c2)cc1`, the outcome was inactive.

With `CC(C)(C)c1cc(C(=O)NNC(=O)c2ccc(Cl)cc2)no1`, the activation is 200% (active).

In the case of `Cc1snnc1C(=O)NC(=S)Nc1ccccc1`, the activation was 205% (active).

In the case of `Cc1nn(-c2ccccc2)c2nc(C(Cl)(Cl)Cl)[nH]c(=O)c12`, the activation is 145% (active).

Turning to `O=S(=O)(NC(=S)NC1CCCCC1)c1ccc(Br)cc1`, the activation is 200% (active).

For the compound `Cc1ccc(C(C(=O)NC2CCCCC2)N(Cc2cccnc2)C(=O)C2COc3ccccc3O2)o1` (stereo not given), the outcome was inactive.

On to `Cc1ccc(-n2c(=S)[nH]c3c(oc4ccccc43)c2=O)cc1C`, for which the activation is 160% (active).

As to `CCC1CCc2c(sc(NC(=O)C3CC=CCC3C(=O)O)c2C#N)C1` (stereo not given), the result was inactive.

For `CCOc1ccc2[nH]c(=O)c(CN(Cc3ccc(C)cc3)C(=O)N3CCCC3)cc2c1`, the result was inactive.

`COc1ccc(-c2nnc(Nc3nc4c(OC)cccc4s3)o2)cc1`: the activation was 468% (active).

Another experiment has as its target Potassium voltage-gated channel subfamily KQT member 1 (Homo sapiens) (UniProt P51787). Kind of experiment: enhancement of KCNQ1 channel thallium flux – FluxOR thallium flux, CHO cells, duplicates, confirmation (AID 493007).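 For outcome: cells depolarized by a potassium plus thallium sulfate stimulus after compound.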 The note with it: KCNQ1 cell line, FluxOR thallium flux fluorescence, at 10 µM; hits give high values, % of reference activator effect, buffer zero. In a few lines: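 Test system – KCNQ1-expressing CHO cell line · Incubation – FluxOR dye loading 90 min, compound exposure 20 min, room temperature · Detection – FluxOR Tl+ flux fluorescence, 10 s baseline plus 110 s recording · Controls – buffer-only wells as 0% and R-L3 activator as 100%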
Consider `COc1ccc(-c2cc(C(=O)Nc3c(Cl)cc(Cl)cc3Cl)c3ccccc3n2)cc1OC`, for which the outcome was inactive.

For the compound `CCOC(=O)c1c(C)[nH]c(C(=O)Cn2nnc(-c3ccccc3Cl)n2)c1C`, the result was inactive.

Consider `COC(=O)C1CCCN1C(=O)COc1ccc(Cl)cc1Br` (stereo not given), for which the result was inactive.

Turning to `O=C1Nc2cc(C(=O)NCCCN3CCOCC3)ccc2S/C1=C/c1cccc(Cl)c1`, the result was inactive.

As to `COC(=O)c1cn(NC(=O)Cc2ccc(Cl)c(Cl)c2)c(=O)c2ccccc12`, the result was inactive.

With `CCN(CC)c1ccc(/C=N/Nc2nc3ccccc3[nH]2)c(O)c1`, the outcome was inactive.

For `O=C(NC(=S)Nc1nc2ccccc2s1)c1cccs1`, the potentiation is 180% (active).

Turning to `CCOc1ccc(S(=O)(=O)N2CCCC(C(=O)NCCN3CCOCC3)C2)cc1Cl` (stereo not given), the potentiation is 108% (active).

Regarding `Nc1c(C(=O)Nc2ccc(F)cc2)nnn1-c1cccc(C(F)(F)F)c1`, the result was inactive.

Regarding `O=C(NC(=S)Nc1ccc(N2CCCCC2)cc1)c1ccco1`, the potentiation was 180% (active).

In the case of `CSC(=S)N/N=C(\C)c1ccccc1`, the potentiation is 50.5% (active).

With `CC(=O)/C=C1/C(=O)Nc2ccccc21`, the potentiation was 63.5% (active).

For the compound `Cc1nnc(SCC(=O)N(Cc2ccccc2)C(C)C)n1-c1ccccc1`, the result was inactive.

Consider `COc1ccc(/C=N\NC(=S)SCN2C(=O)C3CCC(C)(C2=O)C3(C)C)cc1` (stereo not given), for which the result was inactive.

For the compound `CCCc1cc2c(-c3ccccc3)cc(=O)oc2cc1OCc1ccc(C(=O)O)o1`, the potentiation is 73% (active).

Take `Cc1cc2ccccn2c1C(=S)NC(=O)c1ccccc1`: the potentiation is 102% (active).

`Cc1ccccc1-n1c(C)cc(/C=N/NC(=O)c2ccncc2)c1C`: the potentiation was 25% (active).

Take `C/C(Cl)=C\Cn1c(O)c(N=NC(N)=S)c2cc(Br)ccc21`: the potentiation was 70.5% (active).

Take `COC(=O)c1c(NC(=O)c2ccccc2)sc(C(=O)c2ccccc2)c1C`: the result was inactive.

`CCOC(=O)/C(=C\c1cccnc1)C(=O)c1cc(C(C)=O)c(Nc2ccccc2)s1`: the result was inactive.

For the compound `CCCCc1nc2sc3c(SCCN(C)C)ncnc3c2c2c1CCC2`, the potentiation was 122% (active).

In the case of `O=C(NC(=S)Nc1ccccc1N1CCCCC1)c1ccc(F)cc1Cl`, the potentiation was 49.5% (active).

With `Cn1ncc2c(O/N=C(\N)c3ccc(C(C)(C)C)cc3)ncnc21`, the result was inactive.

For the compound `Cc1nc(SC(C)C(=O)c2c(N)n(C)c(=O)n(C)c2=O)c2c(C)c(C)sc2n1` (stereo not given), the potentiation was 86% (active).

Regarding `CCc1ccc(S(=O)(=O)Nc2cc3c(cc2N2CCCCC2)n(C)c(=O)c(=O)n3C)cc1`, the result was inactive.

For the compound `COc1cccc(C(=O)NNC(=O)C(=O)Nc2ccc(C)cc2)c1`, the potentiation was 92% (active).

Regarding `Cc1cc(/C=N/NC(=O)c2cccs2)c(C)n1-c1ccccc1`, the outcome was inactive.

In the case of `C[C@@H](NC(=O)[C@@H]1Cc2ccccc2CN1)C(=O)NC1CCCC1`, the outcome was inactive.

Regarding `Cc1ccc(NC(=S)N2CCC(N(C)CC3CCCO3)CC2)cc1` (stereo not given), the potentiation was 19.5% (active).

For `CCc1cc2c(=O)[nH]c(-c3ccccn3)nc2s1`, the potentiation was 26% (active).

Regarding `COc1ccc(NS(=O)(=O)c2ccc(N/N=C(\C)c3ccncc3)c([N+](=O)[O-])c2)cc1`, the result was inactive.

For the compound `CC(C)(C)c1cc(C(=O)NNC(=O)c2ccc(Cl)cc2)no1`, the potentiation was 86.5% (active).

As to `Cc1snnc1C(=O)NC(=S)Nc1ccccc1`, the potentiation was 90% (active).

Consider `Cc1nn(-c2ccccc2)c2nc(C(Cl)(Cl)Cl)[nH]c(=O)c12`, for which the result was inactive.

As to `O=S(=O)(NC(=S)NC1CCCCC1)c1ccc(Br)cc1`, the potentiation is 52% (active).

In the case of `Cc1ccc(C(C(=O)NC2CCCCC2)N(Cc2cccnc2)C(=O)C2COc3ccccc3O2)o1` (stereo not given), the outcome was inactive.

As for `Cc1ccc(-n2c(=S)[nH]c3c(oc4ccccc43)c2=O)cc1C`, the potentiation was 23.5% (active).

Consider `CCC1CCc2c(sc(NC(=O)C3CC=CCC3C(=O)O)c2C#N)C1` (stereo not given), for which the result was inactive.

Regarding `CCOc1ccc2[nH]c(=O)c(CN(Cc3ccc(C)cc3)C(=O)N3CCCC3)cc2c1`, the outcome was inactive.

For `COc1ccc(-c2nnc(Nc3nc4c(OC)cccc4s3)o2)cc1`, the potentiation is 164% (active).
